Results published in ChEMBL document CHEMBL5303300, “EUbOPEN Chemogenomics Library - Multiplex” (2023).
“And” between values parts separate entries of the source, which are not always exact repeats. Equal entries are not always repeated.

Tested on: U2OS
Test: Multiplex assay against U2OS
Type: toxicity, cell-based
Conditions: human, number of replicates 2
Outline: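 Four dyes were applied at seeding to live cells: Hoechst33342, BioTracker Green Microtubule Cytoskeleton Dye, MitoTracker Red and Annexin V Alexa Fluor 680. Imaging after compound addition used a CQ1 microscope at 37°C and 5% CO2. CellPathfinder machine-learning gating then sorted cells into Hoechst high-intensity objects or normal cells, normal cells into healthy, pyknosed or fragmented nuclei, and pyknosed cells into mitotic or apoptotic, with tubulin, mitochondrial-mass and membrane-permeability phenotypes given as per cents of healthy-nucleus cells.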

[1] = 12 h, 10 µM, compound concentration 10 uM
[2] = 24 h, 10 µM, compound concentration 10 uM
[3] = 48 h, 10 µM, compound concentration 10 uM
[4] = 12 h, 1 µM, compound concentration 1 uM
[5] = 24 h, 1 µM, compound concentration 1 uM
[6] = 48 h, 1 µM, compound concentration 1 uM

**Q.** How did the “Population Apoptotic (%)” value [1] turn out when `CCOC(=O)Nc1cc(-c2ccc(C)c(NS(C)(=O)=O)c2)nn2c(C)nnc12` was run?
**A.** The value was 54% and 50% and 20%.

**Q.** And the “Population Healthy Nuclei (%)” value [1]?
**A.** Its value is 66% and 75% and 76% and 53%.

**Q.** And the “Population Hoechst High Intensity Objects (%)” value [1]?
**A.** Its value is 0%.

**Q.** And the “Population Membrane Permeable-Phenotype (%)” value [1]?
**A.** The value was 3% and 0% and 5%.

**Q.** What about the “Population Mitochondria Different-Phenotype (%)” value [1] of the same compound?
**A.** Its value is 3% [middle of 4 runs].

**Q.** And the “Population Mitotic Cells (%)” value [1]?
**A.** The value was 45% and 50% and 80%.

**Q.** What about the “Population Normal (%)” value [1] of the same compound?
**A.** Its value is 100%.

**Q.** And the “Population Pyknosed Nuclei (%)” value [1]?
**A.** The value was 24% and 19% and 17% and 15%.

**Q.** What about the “Population Tubulin-Different-Phenotype (%)” value [1] of the same compound?
**A.** Its value is 59% [middle of 4 runs].

**Q.** And the “Population Apoptotic (%)” value [2]?
**A.** The value was 70% and 65% and 53% and 66%.

**Q.** What about the “Population Healthy Nuclei (%)” value [2] of the same compound?
**A.** The value was 59% and 69% and 67% and 50%.

**Q.** What about the “Population Hoechst High Intensity Objects (%)” value [2] of the same compound?
**A.** Its value is 0%.

**Q.** And the “Population Membrane Permeable-Phenotype (%)” value [2]?
**A.** Its value is 6% [middle of 4 runs].

**Q.** What about the “Population Mitotic Cells (%)” value [2] of the same compound?
**A.** The value was 29% and 35% and 46% and 33%.

**Q.** What about the “Population Normal (%)” value [2] of the same compound?
**A.** The value was 100% and 99%.

**Q.** What about the “Population Pyknosed Nuclei (%)” value [2] of the same compound?
**A.** Its value is 20% [middle of 4 runs].

**Q.** What about the “Population Tubulin-Different-Phenotype (%)” value [2] of the same compound?
**A.** The value was 71% [middle of 4 runs].

**Q.** And the “Population Apoptotic (%)” value [3]?
**A.** Its value is 85% and 72% and 76%.

**Q.** What about the “Population Fragmented Nuclei (%)” value [3] of the same compound?
**A.** The value was 30% and 20% and 18%.

**Q.** What about the “Population Healthy Nuclei (%)” value [3] of the same compound?
**A.** Its value is 30% and 33% and 51%.

**Q.** What about the “Population Hoechst High Intensity Objects (%)” value [3] of the same compound?
**A.** Its value is 0% and 3%.

**Q.** And the “Population Mitochondria Different-Phenotype (%)” value [3]?
**A.** The value was 9% and 0% and 3%.

**Q.** What about the “Population Mitotic Cells (%)” value [3] of the same compound?
**A.** The value was 14% and 27% and 23%.

**Q.** And the “Population Normal (%)” value [3]?
**A.** The value was 100% and 96% and 99%.

**Q.** What about the “Population Pyknosed Nuclei (%)” value [3] of the same compound?
**A.** The value was 38% and 45% and 27% and 29%.

**Q.** For `CC(C)N1CCN(Cc2cnc(-c3cc(-c4cccc5[nH]ccc45)cc4[nH]ncc34)o2)CC1` [NEMIRALISIB], which “Population Apoptotic (%)” value [4] is on record?
**A.** Its value is 42% and 80%.

**Q.** What about the “Population Fragmented Nuclei (%)” value [4] of the same compound?
**A.** Its value is 12% and 2%.

**Q.** What about the “Population Healthy Nuclei (%)” value [4] of the same compound?
**A.** The value was 70% and 85%.

**Q.** What about the “Population Hoechst High Intensity Objects (%)” value [4] of the same compound?
**A.** Its value is 0%.

**Q.** What about the “Population Membrane Permeable-Phenotype (%)” value [4] of the same compound?
**A.** Its value is 0% and 1%.

**Q.** What about the “Population Mitochondria Different-Phenotype (%)” value [4] of the same compound?
**A.** The value was 3% and 0%.

**Q.** And the “Population Mitotic Cells (%)” value [4]?
**A.** Its value is 57% and 20%.

**Q.** What about the “Population Normal (%)” value [4] of the same compound?
**A.** The value was 100% and 99%.

**Q.** What about the “Population Pyknosed Nuclei (%)” value [4] of the same compound?
**A.** Its value is 17% and 11%.

**Q.** And the “Population Tubulin-Different-Phenotype (%)” value [4]?
**A.** The value was 53% and 72%.

**Q.** And the “Population Apoptotic (%)” value [1]?
**A.** Its value is 69% and 57%.

**Q.** And the “Population Fragmented Nuclei (%)” value [1]?
**A.** Its value is 13%.

**Q.** What about the “Population Healthy Nuclei (%)” value [1] of the same compound?
**A.** The value was 62% and 65%.

**Q.** What about the “Population Hoechst High Intensity Objects (%)” value [1] of the same compound?
**A.** The value was 0%.

**Q.** What about the “Population Membrane Permeable-Phenotype (%)” value [1] of the same compound?
**A.** The value was 15% and 8%.

**Q.** And the “Population Mitotic Cells (%)” value [1]?
**A.** The value was 30% and 42%.

**Q.** And the “Population Normal (%)” value [1]?
**A.** Its value is 100%.

**Q.** What about the “Population Pyknosed Nuclei (%)” value [1] of the same compound?
**A.** The value was 24% and 20%.

**Q.** What about the “Population Tubulin-Different-Phenotype (%)” value [1] of the same compound?
**A.** Its value is 18% and 30%.

**Q.** What about the “Population Apoptotic (%)” value [5] of the same compound?
**A.** Its value is 60% and 80%.

**Q.** And the “Population Fragmented Nuclei (%)” value [5]?
**A.** The value was 4% and 3%.

**Q.** What about the “Population Healthy Nuclei (%)” value [5] of the same compound?
**A.** Its value is 72% and 87%.

**Q.** And the “Population Hoechst High Intensity Objects (%)” value [5]?
**A.** The value was 0%.

**Q.** What about the “Population Membrane Permeable-Phenotype (%)” value [5] of the same compound?
**A.** The value was 0% and 1%.

**Q.** What about the “Population Mitochondria Different-Phenotype (%)” value [5] of the same compound?
**A.** Its value is 0% and 2%.

**Q.** And the “Population Mitotic Cells (%)” value [5]?
**A.** The value was 40% and 19%.

**Q.** And the “Population Normal (%)” value [5]?
**A.** The value was 100% and 99%.

**Q.** And the “Population Pyknosed Nuclei (%)” value [5]?
**A.** The value was 22% and 9%.

**Q.** And the “Population Tubulin-Different-Phenotype (%)” value [5]?
**A.** Its value is 59% and 78%.

**Q.** And the “Population Apoptotic (%)” value [2]?
**A.** Its value is 33% and 60%.

**Q.** What about the “Population Fragmented Nuclei (%)” value [2] of the same compound?
**A.** The value was 10%.

**Q.** And the “Population Healthy Nuclei (%)” value [2]?
**A.** The value was 52% and 55%.

**Q.** What about the “Population Hoechst High Intensity Objects (%)” value [2] of the same compound?
**A.** Its value is 2% and 0%.

**Q.** What about the “Population Membrane Permeable-Phenotype (%)” value [2] of the same compound?
**A.** The value was 4% and 8%.

**Q.** And the “Population Mitochondria Different-Phenotype (%)” value [2]?
**A.** The value was 36% and 43%.

**Q.** What about the “Population Mitotic Cells (%)” value [2] of the same compound?
**A.** The value was 66% and 39%.

**Q.** And the “Population Normal (%)” value [2]?
**A.** The value was 97% and 99%.

**Q.** What about the “Population Pyknosed Nuclei (%)” value [2] of the same compound?
**A.** The value was 37% and 34%.

**Q.** And the “Population Tubulin-Different-Phenotype (%)” value [2]?
**A.** The value was 32% and 33%.

**Q.** What about the “Population Apoptotic (%)” value [6] of the same compound?
**A.** Its value is 47% and 70%.

**Q.** And the “Population Fragmented Nuclei (%)” value [6]?
**A.** The value was 4% and 3%.

**Q.** And the “Population Healthy Nuclei (%)” value [6]?
**A.** Its value is 74% and 88%.

**Q.** And the “Population Hoechst High Intensity Objects (%)” value [6]?
**A.** The value was 0%.

**Q.** What about the “Population Membrane Permeable-Phenotype (%)” value [6] of the same compound?
**A.** Its value is 1% and 2%.

**Q.** What about the “Population Mitochondria Different-Phenotype (%)” value [6] of the same compound?
**A.** The value was 1% and 0%.

**Q.** And the “Population Mitotic Cells (%)” value [6]?
**A.** Its value is 52% and 29%.

**Q.** What about the “Population Normal (%)” value [6] of the same compound?
**A.** Its value is 100%.

**Q.** And the “Population Pyknosed Nuclei (%)” value [6]?
**A.** Its value is 20% and 8%.

**Q.** And the “Population Tubulin-Different-Phenotype (%)” value [6]?
**A.** Its value is 81% and 76%.

**Q.** What about the “Population Apoptotic (%)” value [3] of the same compound?
**A.** Its value is 60% and 67%.

**Q.** And the “Population Fragmented Nuclei (%)” value [3]?
**A.** The value was 23% and 8%.

**Q.** What about the “Population Healthy Nuclei (%)” value [3] of the same compound?
**A.** The value was 25% and 55%.

**Q.** What about the “Population Hoechst High Intensity Objects (%)” value [3] of the same compound?
**A.** The value was 3% and 2%.

**Q.** And the “Population Membrane Permeable-Phenotype (%)” value [3]?
**A.** Its value is 12% and 11%.

**Q.** And the “Population Mitochondria Different-Phenotype (%)” value [3]?
**A.** Its value is 37% and 35%.

**Q.** What about the “Population Mitotic Cells (%)” value [3] of the same compound?
**A.** The value was 39% and 32%.

**Q.** What about the “Population Normal (%)” value [3] of the same compound?
**A.** The value was 96% and 97%.

**Q.** What about the “Population Pyknosed Nuclei (%)” value [3] of the same compound?
**A.** The value was 51% and 35%.

**Q.** And the “Population Tubulin-Different-Phenotype (%)” value [3]?
**A.** The value was 25% and 38%.
